Exocytosis inh = LAMP-1 surface exposure blockers, TALL-104 cells – cell-based, flow cytometry, MLPCN library, primary screen; TALL-104 LAMP-1 surface exposure; cells stimulated with thapsigargin and PMA; inhibition, % at 10 µM; 360,000 tested, 0.66% active; AID 651702, 2012;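 active = inhibition above about 55%, limit read from the data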
MC4R ag barr = MC4R agonists recruiting beta-arrestin, primary screen, cell-based, luminescence, agonist arm of biased-ligand search; AID 540308, 2011; 360,000 tested, 0.98% active; U2OS MC4R beta-arrestin complementation; percent of melanotan II response, DMSO zero; activation, % at 8.9 µM;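 active = activation above a per-plate cutoff, the mean activation of sample wells on that plate plus 3 SD, cut at about 8% in these data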
Target sequence (P32245 whole entry, looked up): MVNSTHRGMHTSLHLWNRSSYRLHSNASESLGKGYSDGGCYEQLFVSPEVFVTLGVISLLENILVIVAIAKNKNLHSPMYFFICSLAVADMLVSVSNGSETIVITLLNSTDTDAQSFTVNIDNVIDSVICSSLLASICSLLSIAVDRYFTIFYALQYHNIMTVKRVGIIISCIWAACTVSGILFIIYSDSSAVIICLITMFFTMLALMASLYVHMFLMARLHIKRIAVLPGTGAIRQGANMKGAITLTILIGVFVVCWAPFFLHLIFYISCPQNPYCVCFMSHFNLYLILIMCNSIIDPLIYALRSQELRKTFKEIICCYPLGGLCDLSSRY
MC4R antag cAMP = MC4R antagonists of cAMP signaling, primary screen, cell-based, TR-FRET, antagonist arm of biased-ligand search; inhibition, % at 6.5 µM; MC4R-expressing cells, MTII-stimulated cAMP, LANCE TR-FRET; 360,000 tested, 0.48% active; AID 540295, 2011; Melanocortin receptor 4 (Homo sapiens), P32245;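 active = inhibition above its plate's cutoff, the mean of tested wells on that plate plus 3 SD, cut at about 29% in these data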;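 also: 0% = Melanotan II alone and 100% = Melanotan II plus saturating MCL0020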
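Material: U2OS-MC4R stable cell line | Reagent: Melanotan II challenge after compound preincubation | Doses: One concentration, 6.5 µM nominal | Incubation: 30-min compound preincubation, 1-h Melanotan II challenge, 1-h detection, room temperature | Signal: TR-FRET cAMP assay | Replicates: One well per compound, no replicates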
ABCB6 inh MLPCN = ABCB6 transporter inhibitors, primary screen, K562-ABCB6 cells, flow cytometry, MLPCN library. AID 602162, 2011. 360,000 tested, 0.19% active. fluorescence ratio to DMSO, % at 10 µM. K562-ABCB6 porphyrin accumulation, 1 h; active compounds read low;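 active = fluorescence ratio to DMSO below 75%, the collection mean minus 3 SD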;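 also: signal is porphyrin accumulated inside mitochondria; 100% equals median channel fluorescence of DMSO control wells; lower ratio means ABCB6 inhibition with less porphyrin fluorescence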
hiPSC survival = enhancers of single-cell hiPSC survival, primary screen, ATPlite luminescence; 100% = ROCK inhibitor wells, 0% = DMSO; survival enhancement, % at 20 µM; 360,000 tested, 0.044% active; AID 602274, 2012; in the data active = survival enhancement above about 18%;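 also: cells exposed to compounds for 16 hours before the ATP read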
Tb MetRS inh = T. brucei MetRS inhibitors, primary screen, biochemical, luminescence. methionyl-tRNA synthetase (Trypanosoma brucei brucei). purified T. brucei MetRS, ATP depletion, Kinase-Glo luminescence. inhibition, % at 11.9 µM. 360,000 tested, 0.4% active;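 active = inhibition above a per-plate cutoff of the control wells' mean inhibition plus 3 SD, cut at about 5.5% in these data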;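 also: 0% = DMSO wells median and 100% = median of wells with control inhibitor compound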
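Measured by: Kinase-Glo luciferase luminescence reporting remaining unconsumed ATP. Material: purified T. brucei MetRS enzyme. Doses: 11.9 µM compound single dose, 0.9% DMSO. Medium: HEPES buffer containing pyrophosphatase, BSA, spermine, DTT. Times: 15 min preincubation, 2 h reaction, all 25 °C. Reagent: methionine, ATP and bulk E. coli tRNA.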
MC4R barr ag = MC4R beta-arrestin agonists, retest, confirmation, cell-based, luminescence, U2OS; activation, % at 8.9 µM; shares compounds with MC4R ag barr; 2,400 tested, 31% active; U2OS MC4R beta-arrestin recruitment; scaled DMSO 0%, Melanotan II 100%;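 active = mean activation across replicates above the hit cutoff set in the earlier primary screen, cut at about 8% in these data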
MOR DOR agonist = agonists of MOR-DOR heterodimerization, counter-screen for MC4R biased agonist project, cell-based, luminescence | shares compounds with MC4R ag barr | U2OS PathHunter beta-arrestin, beta-gal luminescence; percent of deltorphin B response, DMSO zero | activation, % at 9.2 µM | 2,400 tested, 5.8% active;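 active = mean activation across replicates exceeds the hit threshold derived in the earlier primary screen, cut at about 18% in these data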;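 also: 100% = deltorphin B at 0.9 µM final and 0% = DMSO alone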
* = called active by the depositor; ? = inconclusive; . = not tested or not shown. Hits are enriched below; roughly 2.6% of the tested compounds scored in any of these assays.

SMILES | Exocytosis inh | MC4R ag barr | MC4R antag cAMP | ABCB6 inh MLPCN | hiPSC survival | Tb MetRS inh | MC4R barr ag | MOR DOR agonist
O=C(NCc1ccc(-c2csnn2)cc1)c1cc(Cl)cc(Cl)c1 | 7.8 | 12.5* | 2.4 | 102.0 | -0.3 | 0.1 | 2.0 | 4.4
CCOC(=O)c1cc(-c2ccccc2)sc1NC(=O)COC(=O)c1cccc(S(N)(=O)=O)c1 | -1.2 | 16.5* | -13.5 | 101.0 | -0.9 | -0.4 | 18.6* | 21.9*
COc1ccccc1CCNC(=O)C1CCN(c2nnc(C)c3c(C)n(-c4ccc(C)cc4)nc23)CC1 | 15.0 | 10.3* | 12.7 | 105.0 | -0.5 | 0.3 | 3.0 | 2.6
CC1(C)CC(N=c2cc(-c3ccccc3)oc3ccc(Cl)cc23)CC(C)(C)N1 | 50.8 | 23.6* | 14.4 | 98.0 | -2.9 | 0.0 | 6.1 | 9.8
Cc1c(Cc2ccccc2)sc(NC(=O)Cc2ccccc2)c1C(N)=O | -0.8 | 11.3* | 5.6 | 104.0 | -2.7 | -0.1 | 3.7 | 4.7
CC(C)(C)OC(=O)C[C@H]1C/C=C\C[C@@H](CC(=O)N[C@@H](CO)Cc2ccccc2)C(=O)NCCOC1=O | 7.9 | 0.2 | 8.0 | 96.0 | -0.5 | -0.3 | . | .
Cc1cc(NC(=O)COC(=O)COc2ccc(Cl)c(C)c2)no1 | 4.8 | 2.1 | 7.0 | 96.0 | 0.5 | -0.1 | . | .
CCOc1ccc(Nc2ccc(C(=O)O)cc2[N+](=O)[O-])cc1 | 10.5 | -2.4 | 0.4 | 100.0 | -0.5 | 0.5 | . | .
CCOc1ccc(/C=N/NC(=O)c2cc(-c3cccn3C)n[nH]2)cc1 | 3.8 | 4.1 | 4.9 | 94.0 | 1.1 | -0.3 | . | .
COc1ccc(CCNC(=O)C2CCN(C(=O)c3ccccc3C)CC2)cc1 | 1.6 | -1.4 | 14.4 | 99.0 | -0.4 | -0.2 | . | .
COCCN1C(=O)C(=O)/C(=C(/O)c2ccc(C)cc2)C1c1ccccn1 (centres undefined) | -1.9 | -2.2 | 22.2 | 97.0 | -0.2 | -0.2 | . | .
CCOC(=O)c1ccc(-c2ccc(/C=C(\C#N)C(=O)NCc3cccs3)o2)cc1 | -6.8 | 38.5* | -18.5 | 100.0 | -1.3 | 0.3 | 27.1* | 6.2
COc1ccc(/C(C)=N/NC(=O)c2nnn(-c3nonc3N)c2CN(C)c2ccccc2)cc1 | 1.2 | 13.3* | -8.1 | 102.0 | -0.4 | -1.0 | 2.9 | 8.0
COc1cccc2sc(N(CCCN(C)C)C(=O)c3sc4ccccc4c3Cl)nc12 | 13.6 | 17.4* | -10.6 | 98.0 | -2.9 | 0.6 | 20.4* | 24.4*
CSc1ccc(CN2CCc3c([nH]c4ccccc34)C2)cc1 | 49.4 | 10.8* | 0.6 | 98.0 | -0.6 | -0.7 | 2.8 | 7.7
O=C(Nc1ccc(C(=O)N2CCOCC2)cc1)c1cccc([N+](=O)[O-])c1 | -2.0 | -1.7 | 6.2 | 100.0 | -1.9 | -0.3 | . | .
COc1ccc(-c2cc(NC(C)=O)c3ncc(-c4ccc(OC)c(OC)c4)n3c2)cc1OC | 36.0 | 14.6* | 10.5 | 99.0 | 3.1 | -0.3 | 22.8* | 2.4
COc1ccccc1CNC(=O)CN(Cc1ccc(Cl)cc1)S(C)(=O)=O | 2.7 | -2.3 | 3.0 | 106.0 | 1.9 | 0.9 | . | .
CCOC(=O)c1c(C)[nH]c(C)c1C(=O)CSc1nnc(-c2ccc(OC(F)F)cc2)o1 | -0.2 | 28.7* | 2.2 | 107.0 | 0.2 | -1.2 | 6.0 | 9.2
Cc1ccc(F)cc1NC(=O)CCNC(=O)c1ccc([N+](=O)[O-])cc1 | ? | 0.8 | -4.2 | 92.0 | 0.0 | 0.0 | . | .
COc1ccc(CNCCC(c2ccc(OC(C)C)cc2)c2ccccc2OC)cc1 (centres undefined) | 25.2 | 12.1* | 9.6 | 100.0 | -0.6 | -0.6 | 11.1* | 24.8*
O=C(NCc1ccncc1)c1ccc(OCc2ccccc2)cc1 | -0.3 | -2.4 | 4.5 | 95.0 | -0.3 | -0.6 | . | .
Cc1cccnc1C(c1ccc(F)cc1)N(C)C(=O)C1CCN(CCOc2ccc(Cl)cc2Cl)CC1 (centres undefined) | 9.6 | 11.1* | 6.6 | 97.0 | -0.7 | 0.1 | 18.0* | 10.0
CCOC(=O)/C(C#N)=C(C)/C=C1\Sc2ccccc2N1CC | -1.9 | 18.4* | -15.6 | 83.0 | 1.4 | -1.2 | 15.1* | 1.6
Cc1ccc(C(=O)NCCc2nnc(SCC(=O)Nc3nc(-c4ccccc4)cs3)n2C)cc1 | -2.9 | 21.0* | -4.3 | 99.0 | 0.2 | 0.2 | 8.9* | 3.1
SMILES | Exocytosis inh | MC4R ag barr | MC4R antag cAMP | ABCB6 inh MLPCN | hiPSC survival | Tb MetRS inh | MC4R barr ag | MOR DOR agonist
CCOc1cc(C(=S)N2CCOCC2)ccc1OC(=O)/C=C/c1ccc(OC)c(OC)c1 | 3.3 | 11.5* | 5.6 | 92.0 | 0.1 | -1.5 | 0.1 | 2.1
C=CCNC(=O)C(=O)Nc1ccc2c(c1)N(S(=O)(=O)c1cccs1)CCC2 | 1.2 | -2.7 | -3.3 | 93.0 | 0.7 | 0.0 | . | .
O=C(Nc1nc2ccccc2s1)C1CCN(S(=O)(=O)c2cc([N+](=O)[O-])ccc2Cl)CC1 | 38.2 | 0.3 | 4.8 | 90.0 | 0.4 | 0.1 | . | .
O=C(Nc1cc(N2CCCCC2)ncn1)c1ccccc1 | -1.3 | -1.2 | 8.7 | 92.0 | -3.2 | -0.2 | . | .
N#CCSc1ccc(-c2nc3ccccc3[nH]2)cn1 | -2.3 | -1.0 | -4.7 | 90.0 | -0.7 | 4.5 | . | .
CC1=C/C(=N\NC(=S)NCc2ccccc2)CC1 | -2.0 | 1.6 | 1.3 | 99.0 | -0.9 | 0.0 | . | .
CCN(Cc1ccncc1)Cc1ccc(OC)c(OC)c1 | 0.9 | -0.8 | 9.3 | 100.0 | -0.2 | -0.5 | . | .
CCc1ccc(NC(=O)CSc2nnnn2-c2cccnc2)cc1 | -0.9 | -3.4 | -1.6 | 100.0 | -0.3 | 0.2 | . | .
COc1ccc(NC(=O)COC(=O)C2CC2)c(OC)c1 | 6.8 | -0.4 | -3.3 | 95.0 | 2.9 | -0.4 | . | .
COc1ccc(-c2noc(N3CCC(C(=O)Nc4ccc(OC)c(OC)c4)CC3)n2)cc1 | -2.0 | 12.9* | 6.6 | 102.0 | -1.3 | -1.1 | -0.2 | 5.0
Clc1ccc(-n2ncc3c(NCc4ccc5c(c4)OCO5)ncnc32)cc1 | 1.1 | 10.2* | 6.3 | 97.0 | -0.7 | -0.7 | 2.7 | 6.7
Cc1ccc(NC(=O)C(C)c2ccc(-c3ccccc3)c(F)c2)cc1 (centres undefined) | -0.1 | 3.1 | 1.6 | 93.0 | -2.0 | -0.4 | . | .
CCOC(=O)c1[nH]c(C)c(C(=O)OCCOc2cccc(C)c2)c1C | -1.5 | 12.3* | -0.6 | 96.0 | -2.6 | -0.7 | 8.5* | 5.7

Screens (PubChem)
